For 4 compounds, inhibition, IC50 and Activity results are on record in ChEMBL document CHEMBL1153956, “Synthesis of protein tyrosine phosphatase 1B inhibitors: model validation and docking studies” (Bioorg Med Chem Lett, 2009).

For experiment [1], the target named is T1, Tyrosine-protein phosphatase non-receptor type 1 (Homo sapiens) (UniProt P18031).
T1 sequence (whole entry): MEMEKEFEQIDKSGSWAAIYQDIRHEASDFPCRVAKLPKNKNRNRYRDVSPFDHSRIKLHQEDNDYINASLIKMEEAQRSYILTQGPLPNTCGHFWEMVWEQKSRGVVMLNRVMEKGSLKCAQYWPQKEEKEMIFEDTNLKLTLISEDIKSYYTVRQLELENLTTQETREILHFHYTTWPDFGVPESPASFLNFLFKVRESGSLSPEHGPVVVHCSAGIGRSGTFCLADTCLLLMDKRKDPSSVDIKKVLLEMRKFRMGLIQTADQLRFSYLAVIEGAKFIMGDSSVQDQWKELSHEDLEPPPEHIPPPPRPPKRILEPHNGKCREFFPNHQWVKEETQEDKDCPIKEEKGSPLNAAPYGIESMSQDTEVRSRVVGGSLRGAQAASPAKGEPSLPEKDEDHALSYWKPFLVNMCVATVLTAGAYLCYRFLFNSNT
Nature of the experiment: Inhibition of PTP1B at 100 uM. A digest of the protocol:
(§1)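 PTP1B was pre-incubated with test compound for 10 min in the reaction system, at graded doses for IC50 or at a single fixed concentration for percent inhibition. Residual activity was measured by the Goldstein method with 10 mM PNPP in 50 mM HEPES pH 7.0 containing 1 mM EDTA and DTT. Peroxovanadate served as control. The reaction was stopped with 0.1 N NaOH and read at 410 nm. p-Nitrophenolate was quantified using ε = 1.78 × 10⁴ M⁻¹ cm⁻¹.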

In experiment [2] the target is T2, Tyrosine-protein phosphatase non-receptor type 1 (Homo sapiens, UniProt P18031).
T2 sequence (P18031 whole entry): T1 sequence (whole entry)
Nature of the experiment: Inhibition of PTP1B. A digest of the protocol:
as §1

For experiment [3], the system named is Rattus norvegicus. In words: Antidiabetic activity in sucrose loaded Sprague-Dawley rat model assessed as reduction in blood glucose level at 100 mg/kg. The format is functional. Further details: scale not given: the % may be the effect or the level left.
Experiment [4] concerns Rattus norvegicus. In words: Antidiabetic activity in streptozotocin-induced diabetic Sprague-Dawley rat model assessed as reduction in blood glucose level at 100 mg/kg. The format is functional. Set-up: scale not given: the % may be the effect or the level left. A digest of the protocol:
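Streptozotocin-induced diabetic rats received compound, vehicle or metformin as reference standard. Blood glucose was monitored before dosing and up to 24 h after administration. Activity is expressed as percent sugar-lowering effect.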

Take `COc1ccc(CCNC(=O)Cc2cccc3ccccc23)cc1`: the inhibition (usually the share of the control response that was lost under treatment) in experiment [1] is 76.9%. Besides, in experiment [2], the half-maximal inhibitory concentration (IC50) (usually the point on the concentration scale where inhibition reaches its midpoint) came out at 69 µM. In addition, the results for the Activity in the experiment with Rattus norvegicus [3] and in the experiment with Rattus norvegicus [4] were 25.1% and 24.1%, respectively.
The compound `COc1ccc(CCNC(=O)COc2ccccc2)cc1` came in with an inhibition in experiment [1] of 68.2%. In experiment [2], this compound yielded a 50% inhibitory concentration (IC50) of 71 µM. Also, the Activity is 24.6% in the experiment on Rattus norvegicus [3] and 20.6% in the experiment with Rattus norvegicus [4].
In turn, `COc1ccc(CCNC(=O)Cc2ccccc2[N+](=O)[O-])cc1` registered an inhibition in experiment [1] of 62.5%. This compound also gave a concentration for half-maximal inhibition (IC50) in experiment [2] of 87 µM. In addition, the figures for the Activity in the experiment on Rattus norvegicus [3] and with Rattus norvegicus [4] were 19.8% and 17.5%, respectively.
Regarding `CN(C)C(=N)NC(=N)N` [METFORMIN], the Activity was 27.2% in the experiment with Rattus norvegicus [3] and 23.9% in the experiment with Rattus norvegicus [4].
